How the values were obtained:
CAKI-1 = experiment: Antitumor activity against human CAKI1 cells; format: functional
Procedure, shortened: (§1)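 Run by the NCI in its in vitro disease-oriented screen of about 60 human tumour cell lines. For each line it reports pGI50 (50% net growth inhibition), pTGI (total growth inhibition) and pLC50 (50% net cell death), each as –log molar concentration. Where an effect was not reached within the tested range, the highest tested concentration was used.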

A498 = experiment: Antitumor activity against human A498 cells; format: functional; procedure, shortened: as §1
SW-620 = experiment: Antitumor activity against human SW620 cells; format: functional
Procedure, shortened: (§2)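 NCI 60-cell-line screen. Parameters were GI50 (50% net growth inhibition), TGI and LC50, each reported as –log molar concentration. Where an effect was not reached within the tested range, the highest tested concentration was used in the calculation.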

SR = experiment: Antitumor activity against human SR cells; format: functional; procedure, shortened: as §2
OVCAR-8 = experiment: Antitumor activity against human OVCAR8 cells; format: functional; procedure, shortened: as §1
HOP-62 = experiment: Antitumor activity against human HOP62 cells; format: functional; procedure, shortened: as §1
MCF7 [1] = experiment: Resistance index, Ratio of GI50 for human multidrug-resistant MCF7 cells to GI50 for human MCF7 cells; format: functional
Procedure, shortened: (§3)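 Growth inhibition by MTT after 72 h incubation. Resistant sublines: LoVoDoxo and MCF-7 MDR were kept in 0.1 µg/mL doxorubicin; CEMVbl-100 was selected against vinblastine. GI50 given as mean ± SEM of three independent experiments. Resistance index is resistant-line GI50 over parental GI50.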

SK-MEL-2 = experiment: Antitumor activity against human SKMEL2 cells; format: functional; procedure, shortened: as §1
NCI/ADR-RES = experiment: Antitumor activity against human NCI/ADR-RES cells; format: functional; procedure, shortened: as §1
SF-268 [2] = experiment: Antitumor activity against human SF268 cells; format: functional; procedure, shortened: as §1
KM12 = experiment: Antitumor activity against human KM12 cells; format: functional; procedure, shortened: as §1
[3] = Antitumor activity against human […] cells; format: functional; procedure, shortened: as §1
A549 = experiment: Antitumor activity against human A549 cells; format: functional; procedure, shortened: as §1
T47D = experiment: Antitumor activity against human T47D cells; format: functional; procedure, shortened: as §2
HCT-116 = experiment: Antitumor activity against human HCT116 cells; format: functional; procedure, shortened: as §1
NCI-H23 = experiment: Antitumor activity against human NCI-H23 cells; format: functional; procedure, shortened: as §1
786-0 = experiment: Antitumor activity against human 786-0 cells; format: functional; procedure, shortened: as §1
RXF 393 = experiment: Antitumor activity against human RXF393 cells; format: functional; procedure, shortened: as §1
MCF7 [4] = experiment: Antitumor activity against human MCF7 cells; format: functional; procedure, shortened: as §1
UACC-62 = experiment: Antitumor activity against human UACC62 cells; format: functional; procedure, shortened: as §2
OVCAR-4 = experiment: Antitumor activity against human OVCAR4 cells; format: functional; procedure, shortened: as §1
TK-10 = experiment: Antitumor activity against human TK10 cells; format: functional; procedure, shortened: as §2
ACHN = experiment: Antitumor activity against human ACHN cells; format: functional; procedure, shortened: as §1
EKVX = experiment: Antitumor activity against human EKVX cells; format: functional; procedure, shortened: as §1
HCT-15 = experiment: Antitumor activity against human HCT15 cells; format: functional; procedure, shortened: as §1
MCF7 [5] = experiment: Growth inhibition of human MCF7 cells after 72 hrs by MTT assay; format: functional; conditions: MCF7, 72 h; procedure, shortened: as §3
CCRF-CEM = experiment: Growth inhibition of human CEM cells after 72 hrs by MTT assay; format: functional; procedure, shortened: as §3
BT-549 = experiment: Antitumor activity against human BT549 cells; format: functional; procedure, shortened: as §1
HT-29 = experiment: Antitumor activity against human HT29 cells; format: functional; procedure, shortened: as §1
U-251 = experiment: Antitumor activity against human U251 cells; format: functional; procedure, shortened: as §2
RPMI-8226 = experiment: Antitumor activity against human RPMI8226 cells; format: functional; procedure, shortened: as §1
Tubulin (Sus scrofa) = Tubulin (Sus scrofa) (UniProt P02554+P02550); experiment: Inhibition of pig brain tubulin polymerization
PC-3 = experiment: Antitumor activity against human PC3 cells; format: functional; procedure, shortened: as §1
MCF7 [6] = experiment: Cell viability against human MCF7 cells at 10 uM; format: functional
LOX IMVI = experiment: Antitumor activity against human LOXIMVI cells; format: functional; procedure, shortened: as §1
SF-268 [7] = experiment: Cell viability against human SF268 cells at 10 uM; format: functional
Hs-578T = experiment: Antitumor activity against human HS578T cells; format: functional; procedure, shortened: as §1
SK-OV-3 = experiment: Antitumor activity against human SKOV3 cells; format: functional; procedure, shortened: as §1
M14 = experiment: Antitumor activity against human M14 cells; format: functional; procedure, shortened: as §1
NCI-H522 = experiment: Antitumor activity against human NCI-H522 cells; format: functional; procedure, shortened: as §1
SF-295 = experiment: Antitumor activity against human SF295 cells; format: functional; procedure, shortened: as §1
[8] = read-out: Log LC50 (the source's name) (converted)

Tubulin (Sus scrofa), sequence (P02550 whole entry, looked up): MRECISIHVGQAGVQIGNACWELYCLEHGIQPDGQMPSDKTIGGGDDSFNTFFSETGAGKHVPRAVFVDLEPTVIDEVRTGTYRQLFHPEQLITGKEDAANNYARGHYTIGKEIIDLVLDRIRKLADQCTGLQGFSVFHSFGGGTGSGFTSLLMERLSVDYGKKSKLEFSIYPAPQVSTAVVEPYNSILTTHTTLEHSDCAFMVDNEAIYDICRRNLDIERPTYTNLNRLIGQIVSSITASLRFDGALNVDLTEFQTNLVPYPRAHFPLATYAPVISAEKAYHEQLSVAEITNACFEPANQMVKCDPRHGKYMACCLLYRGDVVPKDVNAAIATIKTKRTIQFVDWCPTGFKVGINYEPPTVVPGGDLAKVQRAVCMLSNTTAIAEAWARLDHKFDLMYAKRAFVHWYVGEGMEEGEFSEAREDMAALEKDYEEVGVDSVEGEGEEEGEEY
Tubulin (Sus scrofa), sequence (P02554 whole entry, looked up): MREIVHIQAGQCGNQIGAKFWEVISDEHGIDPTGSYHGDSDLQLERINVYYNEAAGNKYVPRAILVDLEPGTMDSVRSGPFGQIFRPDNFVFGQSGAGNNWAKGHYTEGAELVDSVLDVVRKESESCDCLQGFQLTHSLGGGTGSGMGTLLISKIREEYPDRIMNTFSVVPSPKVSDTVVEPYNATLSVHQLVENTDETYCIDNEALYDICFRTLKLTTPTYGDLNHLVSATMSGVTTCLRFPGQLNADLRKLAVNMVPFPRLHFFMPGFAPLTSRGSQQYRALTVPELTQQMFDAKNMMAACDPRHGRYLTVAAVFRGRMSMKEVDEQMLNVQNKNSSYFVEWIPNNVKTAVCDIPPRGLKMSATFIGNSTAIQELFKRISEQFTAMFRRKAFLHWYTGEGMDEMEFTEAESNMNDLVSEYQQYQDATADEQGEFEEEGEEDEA

Compound O=c1[nH]c2ccccc2n2cc3ccccc3c12 has a GI50 (CAKI-1) of 17.8 µM, an LC50 (CAKI-1) of 70.8 µM and a TGI (CAKI-1; read-out: pTGI (converted)) of 35.5 µM. It also gave a GI50 (A498) of 11.2 µM, a CC50 (A498; [8]) of 64.6 µM and a TGI (A498; read-out: pTGI (converted)) of 26.9 µM. The GI50 (SW-620) was 3.72 µM, the CC50 (SW-620; [8]) was > 100 µM and the TGI (SW-620; read-out: pTGI (converted)) was > 100 µM. For the same compound, the GI50 (SR) was 2.88 µM, the LC50 (SR) was > 100 µM and the TGI (SR; read-out: pTGI (converted)) was 7.76 µM. The GI50 (OVCAR-8) was 5.25 µM, the LC50 (50% net cell death) (OVCAR-8) was > 100 µM and the TGI (OVCAR-8; read-out: pTGI (converted)) was 33.1 µM. For the same compound, the GI50 (HOP-62) was 4.37 µM, the LC50 (50% net cell death) (HOP-62) was 52.5 µM and the TGI (HOP-62; read-out: pTGI (converted)) was 17.8 µM. The RatioGI50 (MCF7 [1]) was 1.6, the GI50 (SK-MEL-2) was 20.4 µM and the LC50 (SK-MEL-2) was 72.4 µM. For the same compound, the TGI (SK-MEL-2; read-out: pTGI (converted)) was 38.9 µM, the GI50 (NCI/ADR-RES) was 6.46 µM and the LC50 (NCI/ADR-RES) was > 100 µM. The TGI (NCI/ADR-RES; read-out: pTGI (converted)) was 32.4 µM, the GI50 (SF-268 [2]) was 21.4 µM and the CC50 (SF-268 [2]; [8]) was > 100 µM. It also gave a TGI (SF-268 [2]; read-out: pTGI (converted)) of 87.1 µM, a GI50 (KM12) of 19.1 µM and an LC50 (50% net cell death) (KM12) of 83.2 µM. It also gave a TGI (KM12; read-out: pTGI (converted)) of 39.8 µM, a GI50 [3] of 0.955 µM and an LC50 [3] of 58.9 µM. For the same compound, the TGI ([3]; read-out: pTGI (converted)) was 10.2 µM, the GI50 (A549) was 5.89 µM and the CC50 (A549; [8]) was > 100 µM. The TGI (A549; read-out: pTGI (converted)) was 32.4 µM, the GI50 (T47D) was 7.41 µM and the LC50 (T47D) was > 100 µM. For the same compound, the TGI (T47D; read-out: pTGI (converted)) was > 100 µM, the GI50 (HCT-116) was 2.14 µM and the LC50 (HCT-116) was 49 µM. For the same compound, the TGI (HCT-116; read-out: pTGI (converted)) was 12.3 µM, the GI50 (NCI-H23) was 11.2 µM and the LC50 (50% net cell kill) (NCI-H23) was > 100 µM. The TGI (NCI-H23; read-out: pTGI (converted)) was 36.3 µM, the GI50 (786-0) was 4.27 µM and the CC50 (786-0; [8]) was 55 µM. The TGI (786-0; read-out: pTGI (converted)) was 18.2 µM, the GI50 (RXF 393) was 6.31 µM and the CC50 (RXF 393; [8]) was > 100 µM. The TGI (RXF 393; read-out: pTGI (converted)) was 30.2 µM, the GI50 (MCF7 [4]) was 10.5 µM and the LC50 (50% net cell kill) (MCF7 [4]) was > 100 µM. For the same compound, the TGI (MCF7 [4]; read-out: pTGI (converted)) was > 100 µM, the GI50 (UACC-62) was 3.24 µM and the LC50 (UACC-62) was 45.7 µM. For the same compound, the TGI (UACC-62; read-out: pTGI (converted)) was 15.8 µM, the GI50 (OVCAR-4) was 7.24 µM and the LC50 (50% net cell kill) (OVCAR-4) was > 100 µM. For the same compound, the TGI (OVCAR-4; read-out: pTGI (converted)) was 89.1 µM, the GI50 (TK-10) was 20.4 µM and the CC50 (TK-10; [8]) was 66.1 µM. The TGI (TK-10; read-out: pTGI (converted)) was 37.2 µM, the GI50 (ACHN) was 1.82 µM and the LC50 (50% net cell kill) (ACHN) was 34.7 µM. The TGI (ACHN; read-out: pTGI (converted)) was 7.24 µM, the GI50 (EKVX) was 4.79 µM and the LC50 (50% net cell kill) (EKVX) was > 100 µM. For the same compound, the TGI (EKVX; read-out: pTGI (converted)) was 69.2 µM, the GI50 (HCT-15) was 3.31 µM and the CC50 (HCT-15; [8]) was 93.3 µM. The TGI (HCT-15; read-out: pTGI (converted)) was 18.6 µM, the GI50 (MCF7 [5]) was 6.5 µM and the GI50 (CCRF-CEM) was 4.7 µM. The GI50 (BT-549) was 19.1 µM, the LC50 (50% net cell kill) (BT-549) was > 100 µM and the TGI (BT-549; read-out: pTGI (converted)) was 64.6 µM. For the same compound, the GI50 (HT-29) was 4.37 µM, the LC50 (HT-29) was > 100 µM and the TGI (HT-29; read-out: pTGI (converted)) was > 100 µM. The GI50 (U-251) was 3.24 µM, the CC50 (U-251; [8]) was 70.8 µM and the TGI (U-251; read-out: pTGI (converted)) was 13.5 µM. For the same compound, the GI50 (RPMI-8226) was 3.72 µM, the CC50 (RPMI-8226; [8]) was > 100 µM and the TGI (RPMI-8226; read-out: pTGI (converted)) was 22.4 µM. For the same compound, the Activity (Tubulin (Sus scrofa)) was > 10 µM, the GI50 (PC-3) was 5.75 µM and the LC50 (50% net cell death) (PC-3) was > 100 µM. The TGI (PC-3; read-out: pTGI (converted)) was 28.8 µM, the Activity (MCF7 [6]) was 6% and the GI50 (LOX IMVI) was 3.02 µM. For the same compound, the LC50 (50% net cell kill) (LOX IMVI) was 85.1 µM, the TGI (LOX IMVI; read-out: pTGI (converted)) was 12 µM and the Activity (SF-268 [7]) was 9%. For the same compound, the GI50 (Hs-578T) was 0.525 µM, the CC50 (Hs-578T; [8]) was > 100 µM and the TGI (Hs-578T; read-out: pTGI (converted)) was 34.7 µM. For the same compound, the GI50 (SK-OV-3) was 12.3 µM, the LC50 (50% net cell kill) (SK-OV-3) was > 100 µM and the TGI (SK-OV-3; read-out: pTGI (converted)) was 35.5 µM. It also gave a GI50 (M14) of 6.46 µM, a CC50 (M14; [8]) of 64.6 µM and a TGI (M14; read-out: pTGI (converted)) of 22.9 µM. The GI50 (NCI-H522) was 13.8 µM, the CC50 (NCI-H522; [8]) was 75.9 µM and the TGI (NCI-H522; read-out: pTGI (converted)) was 32.4 µM. The GI50 (SF-295) was 17.8 µM, the CC50 (SF-295; [8]) was 70.8 µM and the TGI (SF-295; read-out: pTGI (converted)) was 35.5 µM.

Source: ChEMBL document CHEMBL1144782, “Isoindolo[2,1-a]quinoxaline derivatives, novel potent antitumor agents with dual inhibition of tubulin polymerization and topoisomerase I” (2008)
